Activity calls are given as the source filed them. The rule behind the calls is not given here.
Assays:
[1] = test system: HeLa; test: Induction of cell cycle arrest in human Hela cells assessed as decrease in cdc2 expression measured after 24 hrs by Western blot analysis relative to control; type: functional, cell-based; details: dose 30-120 nM
Method in brief: (§1)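 HeLa cells treated as for cell-cycle analysis (30, 60, 120 nM, 24 h), then lysed and protein quantified. Lysates boiled 5 min, run on SDS-PAGE and transferred to PVDF. Membranes blocked in 5% skim milk 1 h at RT, primary antibodies overnight at 4 °C, β-actin/GAPDH as loading controls. Secondary antibody 1:4000 for 2 h at RT. Mean ± SD of three independent experiments.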

[2] = test system: HT-29; test: Antiproliferative activity against human HT29 cells assessed as cell growth inhibition after 48 hrs by MTT assay; type: functional, cell-based; details: HT-29, 48 h
[3] = test system: HeLa; test: Induction of apoptosis in human HeLa cells assessed as effect on Bax level incubated for 24 hrs by Western blot analysis; type: functional, cell-based; method in brief: as §1
[4] = test system: HeLa; test: Induction of apoptosis in human HeLa cells assessed as increase in cleaved PARP level incubated for 24 hrs by Western blot analysis; type: functional, cell-based; method in brief: as §1
[5] = test system: T47D; test: Antiproliferative activity against human T47D cells assessed as cell growth inhibition after 48 hrs by MTT assay; type: functional, cell-based
[6] = test system: HeLa; test: Cell cycle arrest in human HeLa cells assessed as increase in cells accumulation at G2/M phase at 30 nM measured after 24 hrs by propidium iodide staining based flow cytometric analysis (reference value: 12.49 %); type: functional
[7] = molecular target: T1, Tubulin (Homo sapiens) (UniProt P68371+Q9H4B7+P0DPH7+P68366+Q13509+Q71U36+P04350+Q3ZCM7+P07437+P68363+Q9BQE3+Q6PEY2+Q13885+Q9BVA1+Q9BUF5); test: Inhibition of tubulin polymerization (unknown origin) at 10 uM measured after 30 mins every 1 min for 20 mins by spectrophotometric method; type: protein-complex assay
Method in brief: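 Tubulin at 2 mg/mL in PEM buffer (100 mM PIPES pH 6.9, 1 mM MgCl2, 1 mM EGTA, 5% glycerol) preincubated on ice with compound or DMSO, then GTP added. After 0.5 h, A340 read every 1 min for 20 min at 37 °C. Plateau values used. Single-point inhibition at 10 µM; IC50 is the concentration halving polymerization at 20 min, mean ± SD of three experiments.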

[8] = test system: HeLa; test: Cell cycle arrest in human HeLa cells assessed as increase in cells accumulation at G0/G1 phase at 120 nM measured after 24 hrs by propidium iodide staining based flow cytometric analysis (reference value: 67.22 %); type: functional
[9] = test system: HeLa; test: Induction of apoptosis in human HeLa cells assessed as early apoptotic cells at 60 nM after 24 hrs by AnnexinV/PI-staining based flow cytometry (reference value: 2.87%)
[10] = test system: HeLa; test: Induction of apoptosis in human HeLa cells assessed as early apoptotic cells at 30 nM after 24 hrs by AnnexinV/PI-staining based flow cytometry (reference value: 2.87%)
[11] = molecular target: T1, Tubulin (Homo sapiens); test: Inhibition of […]colchicine binding to tubulin (unknown origin) at 4 uM incubated for 45 mins by fluorescence assay relative to control; type: protein-complex assay
Method in brief: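 Tubulin (4 µM) preincubated 45 min at 37 °C with test agent (20–80 µM), then colchicine (4 µM) added. After a further 45 min at 37 °C, fluorescence read at excitation 340 nm and emission 435 nm, with buffer blank subtracted.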

[12] = test system: HeLa; test: Cell cycle arrest in human HeLa cells assessed as increase in cells accumulation at S phase at 60 nM measured after 24 hrs by propidium iodide staining based flow cytometric analysis (reference value: 20.29 %); type: functional
[13] = test system: HeLa; test: Induction of apoptosis in human HeLa cells assessed as late apoptotic cells at 60 nM after 24 hrs by AnnexinV/PI-staining based flow cytometry (reference value: 0.884 %)
[14] = test system: A549; test: Antiproliferative activity against human A549 cells assessed as cell growth inhibition after 48 hrs by MTT assay; type: functional, cell-based; details: A549, 48 h
Method in brief: (§2)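 Cells grown at 37 °C with CO2 in RPMI-1640 or DMEM plus 10% FBS. Seeded at 2 × 10³ per well, attached 24 h, then medium changed. Compound exposure 48 h at 37 °C, DMSO 0.1% as vehicle. MTT added and incubated a further 4 h. Crystals dissolved, absorbance read at 570 nm. IC50 from curve fitting, mean ± SD of three independent experiments.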

[15] = test system: HEK293; test: Antiproliferative activity against human HEK293 cells assessed as cell growth inhibition after 48 hrs by MTT assay; type: cell-based; details: HEK293, 48 h; method in brief: as §2
[16] = test system: HeLa; test: Cell cycle arrest in human HeLa cells assessed as increase in cells accumulation at S phase at 120 nM measured after 24 hrs by propidium iodide staining based flow cytometric analysis (reference value: 20.29 %); type: functional
[17] = test system: HeLa; test: Cell cycle arrest in human HeLa cells assessed as increase in cells accumulation at G0/G1 phase at 30 nM measured after 24 hrs by propidium iodide staining based flow cytometric analysis (reference value: 67.22 %); type: functional
[18] = test system: HeLa; test: Induction of apoptosis in human HeLa cells assessed as necrotic cells at 120 nM after 24 hrs by AnnexinV/PI-staining based flow cytometry (reference value: 0.093 %)
[19] = test system: HeLa; test: Induction of apoptosis in human HeLa cells assessed as late apoptotic cells at 30 nM after 24 hrs by AnnexinV/PI-staining based flow cytometry (reference value: 0.884 %)
[20] = molecular target: Tubulin; test: Inhibition of tubulin polymerization (unknown origin) measured afer 30 mins every 1 min for 20 mins by spectrophotometric method; type: protein-complex assay, Homo sapiens
Method in brief: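 Tubulin at 2 mg/mL in PEM buffer (100 mM PIPES pH 6.9, 1 mM MgCl2, 1 mM EGTA, 5% glycerol) preincubated on ice with compound or DMSO, then GTP added. After 0.5 h, A340 read every 1 min for 20 min at 37 °C. Plateau values used.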

[21] = test system: HeLa; test: Induction of apoptosis in human HeLa cells assessed as late apoptotic cells at 120 nM after 24 hrs by AnnexinV/PI-staining based flow cytometry (reference value: 0.884 %)
[22] = test system: HeLa; test: Induction of apoptosis in human HeLa cells assessed as early apoptotic cells at 120 nM after 24 hrs by AnnexinV/PI-staining based flow cytometry (reference value: 2.87%)
[23] = test system: HepG2; test: Antiproliferative activity against human HepG2 cells assessed as cell growth inhibition after 48 hrs by MTT assay; type: functional, cell-based; details: HepG2, 48 h; method in brief: as §2
[24] = test system: HeLa; test: Induction of apoptosis in human HeLa cells assessed as necrotic cells at 60 nM after 24 hrs by AnnexinV/PI-staining based flow cytometry (reference value: 0.093 %)
[25] = test system: HCT-116; test: Antiproliferative activity against human HCT-116 cells assessed as cell growth inhibition after 48 hrs by MTT assay; type: functional, cell-based; details: HCT-116, 48 h; method in brief: as §2
[26] = test system: HeLa; test: Antiproliferative activity against human HeLa cells assessed as cell growth inhibition after 48 hrs by MTT assay; type: functional, cell-based; method in brief: as §2
[27] = test system: HeLa; test: Induction of apoptosis in human HeLa cells assessed as necrotic cells at 30 nM after 24 hrs by AnnexinV/PI-staining based flow cytometry (reference value: 0.093 %)
[28] = test system: HeLa; test: Cell cycle arrest in human HeLa cells assessed as increase in cells accumulation at G2/M phase at 60 nM measured after 24 hrs by propidium iodide staining based flow cytometric analysis (reference value: 12.49 %); type: functional
[29] = test system: HeLa; test: Induction of cell cycle arrest in human Hela cells assessed as increase in cyclin B1 expression measured after 24 hrs by Western blot analysis relative to control; type: functional, cell-based; details: dose 30-120 nM; method in brief: as §1
[30] = test system: HeLa; test: Cell cycle arrest in human HeLa cells assessed as increase in cells accumulation at G0/G1 phase at 60 nM measured after 24 hrs by propidium iodide staining based flow cytometric analysis (reference value: 49.85 %); type: functional
[31] = test system: HeLa; test: Cell cycle arrest in human HeLa cells assessed as increase in cells accumulation at S phase at 30 nM measured after 24 hrs by propidium iodide staining based flow cytometric analysis (reference value: 20.29 %); type: functional
[32] = test system: HeLa; test: Cell cycle arrest in human HeLa cells assessed as increase in cells accumulation at G2/M phase at 120 nM measured after 24 hrs by propidium iodide staining based flow cytometric analysis (reference value: 12.49 %); type: functional

Q: Which Activity [1] does the source give for `COc1ccc(-c2nc3nccc(-c4cc(OC)c(OC)c(OC)c4)n3n2)cc1O` here?
A: Active

Q: And the IC50 [2]?
A: 0.24 µM

Q: And the Activity [3]?
A: inactive

Q: What about the Activity [4] of the same molecule?
A: Active

Q: And the IC50 [5]?
A: 3.49 µM

Q: What about the Activity [6] of the same molecule?
A: 16.18%

Q: And the inhibition [7]?
A: 94%

Q: And the Activity [8]?
A: 29.01%

Q: And the Activity [9]?
A: 10.5%

Q: What about the Activity [10] of the same molecule?
A: 8.5%

Q: And the inhibition [11]?
A: Dose-Dependent Effect

Q: And the Activity [12]?
A: 27.84%

Q: What about the Activity [13] of the same molecule?
A: 8.85%

Q: What about the IC50 [14] of the same molecule?
A: 6.05 µM

Q: What about the IC50 [15] of the same molecule?
A: > 100 µM

Q: And the Activity [16]?
A: 24.67%

Q: And the Activity [17]?
A: 66.03%

Q: What about the Activity [18] of the same molecule?
A: 2.37%

Q: What about the Activity [19] of the same molecule?
A: 5.61%

Q: And the IC50 [20]?
A: 1.3 µM

Q: And the Activity [21]?
A: 19.3%

Q: And the Activity [22]?
A: 14.3%

Q: And the IC50 [23]?
A: 14.7 µM

Q: What about the Activity [24] of the same molecule?
A: 1.07%

Q: What about the IC50 [25] of the same molecule?
A: 18.4 µM

Q: What about the IC50 [26] of the same molecule?
A: 0.06 µM

Q: And the Activity [27]?
A: 0.329%

Q: What about the Activity [28] of the same molecule?
A: 22.81%

Q: What about the Activity [29] of the same molecule?
A: Dose-Dependent Effect

Q: What about the Activity [30] of the same molecule?
A: 49.85%

Q: What about the Activity [31] of the same molecule?
A: 17.79%

Q: What about the Activity [32] of the same molecule?
A: 46.82%
